From PMC2195906 (The Journal of Experimental Medicine, 2001)
Entries after “also recorded” stand apart in the source; their conditions may differ. Ends that are not written are not given here. * marks the point of attachment. Biotin = O=C1N[C@H]2[C@H](CS[C@H]2CCCCC(=O)*)N1

What was measured:
[1] = target: T1, ANT (Rattus norvegicus, UniProt Q05962); assay: Planar lipid bilayers, single channel level, Vpr52-96 plus ANT; assay type: biochemical; details: +75 mV
T1 sequence (Q05962 1-298): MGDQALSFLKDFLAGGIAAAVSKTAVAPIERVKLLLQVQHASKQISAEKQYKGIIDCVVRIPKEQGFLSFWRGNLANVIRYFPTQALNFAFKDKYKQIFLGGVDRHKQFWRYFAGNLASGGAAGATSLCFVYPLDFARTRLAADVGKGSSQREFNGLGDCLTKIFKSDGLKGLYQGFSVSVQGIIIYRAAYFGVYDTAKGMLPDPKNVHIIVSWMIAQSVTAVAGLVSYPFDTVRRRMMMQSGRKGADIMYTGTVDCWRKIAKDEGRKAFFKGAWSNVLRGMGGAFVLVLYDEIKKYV
Outline: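 Rat heart mitochondrial ANT, purified via subtilisin treatment, Triton X-100 solubilization, hydroxyapatite and SP column (0–1 M NaCl). Proteins held 30 min RT with 1 mM CaCl2, 40 μM atractyloside or control electrolyte, mixed with dried lipid (60 μg protein/mg lipid), detergent removed by beads. Tip-dip bilayers, symmetric 100 mM KCl, 2 mM MgCl2, 10 mM Hepes pH 7.4.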

[2] = system: ANT; details: ref 8 26 28 40; cited from earlier work
[3] = system: VDAC; details: sucrose or cytochrome c, in vitro; ref 9 44; cited from earlier work
[4] = target: T1, ANT; assay: Plasmon resonance; assay type: binding; details: for binding affinity for ANT (in words): surface plasmon resonance, purified detergent-solubilized ANT; for sensorgram: increase of binding as a function of time: plasmon resonance, association and dissociation phase, Fig. 1 A
[5] = system: COS cells; assay: ΔΨm dissipation in microinjected COS cells; assay type: cell-based
Outline: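 COS cells grown in DMEM Glutamax with Hepes, antibiotics and 10% FCS on a premarked coverslip area (>200 cells per experiment). Cells were injected into the cytoplasm (200 hPa, 0.5 s) with PBS pH 7.2, recombinant human Bcl-2 (residues 1–218; 10 μM in the injection solution) or 2 μM König's polyanion.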

[6] = Binding of FITC–Vpr52-96 to purified mitochondria; design: species or system mouse; details: for effect on binding of Vpr52-96 to purified mitochondria: 10 min preincubation with inhibitors, Fig. 7 B
[7] = system: purified mitochondria (ΔΨm); assay: ΔΨm dissipation in purified mitochondria, effect of inhibitors; assay type: biochemical, mouse; details: for protection against Vpr-induced inner MMP (in words): purified mitochondria, Fig. 6 B–E
[8] = system: ANT; assay: Affinity purification of ANT by biotinylated Vpr52-96 and immunoblot; assay type: binding, mouse; details: Fig. 7 C
[9] = system: purified mitochondria, inner membrane; assay: Respirometry: NADH-dependent oxygen consumption; assay type: biochemical, mouse; details: Bcl-2 0.8 μM pretreated 10 min; other agents added; Fig. 5 A, 6 B
Outline: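 Oxygen uptake was recorded by Clark electrode at 37°C (mannitol/KCl/MgCl2/BSA/KH2PO4 medium, pH 7.4) after 2 mM NADH and 1 μM peptide, with rotenone added to test sensitivity; rates are in nmol O2/min/mg protein. For inhibitor tests, mitochondria were pretreated 10 min with 0.8 μM Bcl-2 or 10 μM BA before succinate plus CCCP or NADH. In the kinetics, 15 μM cytochrome c oxidation was followed in parallel, with 100% set by 2.5 mM laurylmaltoside.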

[10] = system: Vpr52-96–ANT interaction; assay type: binding, rat; details: native purified ANT; Fig. 8 A; X ± SD, n = 3
[11] = system: isolated mitochondria; assay: Ultrastructure: swelling of isolated mitochondria; assay type: biochemical, mouse; details: Fig. 6 C
[12] = system: ANT proteoliposomes; assay: Binding of FITC-labeled Vpr52-96 to ANT proteoliposomes; design: species or system rat; details: FITC–Vpr52-96 (2 μM in Fig. 2 B); BA 50 μM; Bcl-2 800 nM preincubated (Fig. 8 B)
Outline: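 ANT was purified from rat heart mitochondria (Triton X-100 extraction, hydroxyapatite, then cation-exchange with a 0–1 M NaCl gradient) and reconstituted at 0.1 mg/ml into phosphatidylcholine/cardiolipin liposomes, then dialysed overnight at 4°C. Proteoliposomes were exposed 30 min to FITC-peptide in 125 mM sucrose/10 mM Hepes pH 7.4, ultracentrifuged (290,000 g, 45 min, 10°C) and read by flow cytometry. Inhibitors were preincubated and washed out; mean ± SD, n = 3.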

[13] = system: purified mitochondria (respiratory control); assay: Respiratory control; assay type: biochemical, mouse; details: 1 μM Vpr-derived peptides, 10 min
Outline: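 Clark-electrode oxygraphy at 37°C in 0.3 M mannitol, 10 mM KCl, 5 mM MgCl2, 1 mg/ml BSA, 10 mM KH2PO4, pH 7.4. Purified mitochondria were pretreated 10 min with 1 μM peptide; succinate oxidation was followed with sequential ADP, oligomycin and CCCP additions. Mean of three determinations.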

[14] = system: ANT proteoliposomes; assay: Pore-opening assay: 4-MUP release from ANT proteoliposomes; assay type: biochemical, rat; details: peptides 1 μM, 60 min, Atr 200 μM = 100%, Fig. 2 C
Outline: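 ANT purified from rat heart mitochondria, reconstituted into PC/cardiolipin liposomes, sonicated on ice with 1 mM 4-MUP/10 mM KCl, gel-filtered. Diluted in 10 mM Hepes, 125 mM saccharose pH 7.4, peptide 1 h RT; inhibitors added 30 min earlier. Alkaline phosphatase (0.5 mM MgCl2) 15 min 37°C, stopped at pH 10. 4-MU fluorescence 360/450 nm. Release = % of atractyloside response after untreated background subtraction; n = 3, SD.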

[15] = target: biotin–Vpr52-96 (synthetic peptide, COOH-terminal moiety of HIV-1 viral protein R) (HIV-1) (UniProt P69726); assay: SPR
[16] = system: recombinant VDAC; assay: Plasmon resonance: binding to recombinant VDAC; details: control experiments, VDAC concentrations up to 10 μM

In the case of Bax: proapoptotic Bcl-2 family protein, the “conductance of Vpr52-96–ANT channels in presence of Bax” value ([1]; Vpr52-96 plus ANT plus Bax 0.4:1:0.3 nM, mean value) is listed as 245 ± 2 pS, the “effect on ANT pore formation” value [2] is listed as “cause ANT (which normally is a strictly specific ADP/ATP antiporter) to form a nonspecific pore” and the “effect on permeabilization of VDAC-containing liposomes” value [3] is listed as “enhanced by Bax”.

For “biotin–Vpr52-96[R73,80A]: mutated biotin–Vpr52-96[R73,80A], immobilized on biosensor chip (Biotin-DTWAGVEAIIRILQQLLFIHFAIGCRHSAIGVTRQRRARNGASRS)”, the “binding affinity for ANT (in words)” value [4] was “to a far lesser extent”.

With “Vpr: Vpr added extracellularly to intact cells; Fig. 6 A legend gives 1 μM Vpr52-96” the “vehicle-microinjected cells with complete ΔΨm dissipation” value ([5]; 1 μM Vpr52-96 (Fig. 6 A), 3 h, n = 3) was 61 ± 8%.

In the case of König's polyanion [PA10], the “effect on binding of Vpr52-96 to purified mitochondria” value (“effect on binding” for short) [6] is reported as “completely abolished; also recorded: completely blocks the binding of Vpr52-96 to intact mitochondria”, the “effect on Vpr action on intact cells (in words)” value ([5]; 2 μM PA10 microinjected, 1 μM Vpr52-96, 3 h) is reported as “also inhibited the effect of Vpr52-96 on intact cells” and the “protection against Vpr-induced inner MMP (in words)” value (from here on “protection”) [7] is reported as “also inhibited the manifestations of inner MMP”. The “effect on Vpr52-96-mediated purification of ANT, intact mitochondria” value ([8]; 5 μM biotinylated Vpr52-96, 30 min RT, lysed after incubation) was “fully abolished” and the “effect on Vpr52-96-mediated purification of ANT, Triton-solubilized mitochondria” value ([8]; mitochondria lysed before incubation with 5 μM biotinylated Vpr52-96) was “did not affect”.

With “Bcl-2: recombinant human Bcl-2 (amino acids 1–218)” the “effect on formation of Vpr52-96–induced channels in ANT-containing lipid bilayers” value ([1]; Vpr52-96 plus ANT plus Bcl-2 0.4:1:1 nM, Fig. 8 C) was “suppresses channel formation by the ANT–Vpr complex; also recorded: abolished the formation of Vpr52-96–induced channels”, the “effect on binding” value [6] was “failed to impair the binding of Vpr52-96 to purified mitochondria; also recorded: not affected” and the “effect on Vpr-induced NADH-dependent oxygen consumption” value [9] was “inhibited the Vpr-mediated inner MMP to NADH”. The “effect of Bcl-2 proteins on Vpr52-96 binding to soluble ANT” value [10] was “reduces the ANT–Vpr interaction; also recorded: reduced Vpr52-96 binding to soluble; also recorded: inhibits binding of Vpr52-96 to ANT”, the “inhibition of Vpr-induced ΔΨm loss in intact cells” value ([5]; 10 μM recombinant human Bcl-2 microinjected, 1 μM Vpr52-96, 3 h) was ≥ 95% and the “cells with ΔΨm reduction, inhibitor-injected” value ([5]; Bcl-2-injected (10 μM), 1 μM Vpr52-96, 3 h) was “Less than 5%”. For the same molecule, the “inhibition of Vpr-induced matrix swelling” value ([11]; Bcl-2 preincubation) was ~50%, the “effect on Vpr52-96-induced matrix swelling (in words)” value [11] was “strongly reduced the Vpr52-96–induced matrix swelling” and the “effect on Vpr binding to ANT proteoliposomes” value [12] was “reduced”. For the same molecule, the “inhibition of Vpr-induced ΔΨm loss in purified mitochondria” value ([7]; Bcl-2 preincubation (0.8 μM), Fig. 6 D, E) was ~70%, the “protection” value [7] was “protect mitochondria against Vpr-induced MMP” and the “effect on permeabilization of VDAC-containing liposomes” value [3] was “inhibited by Bcl-2”.

With Vpr1-51: NH2-terminal moiety of Vpr the “effect on RC (in words)” value [13] was “but not Vpr1-51” and the “permeabilization of ANT proteoliposomes” value [14] was “but not the NH2-terminal moiety of Vpr [Vpr1-51]”.

In the case of cyclosporin A [CsA], the “effect on binding” value [6] is reported as “not affected” and the “protection” value [7] is reported as “also inhibited the manifestations of inner MMP”.

For “FITC-labeled Vpr52-96: FITC-labeled Vpr52-96 (DTWAGVEAIIRILQQLLFIHFRIGCRHSRIGVTRQRRARNGASRS; also: FITC label, position not given here)”, the “binding of FITC-labeled Vpr52-96 to intact mitochondria” value ([6]; 0.5 μM FITC–Vpr52-96, Fig. 7 A) was “rapidly bound to intact mitochondria and then provoked ΔΨm loss”.

For “adenine nucleotide translocator (ANT) purified from rat heart mitochondria (from UniProt Q05962 1-298) (natural protein)”, the Kd [15] was 9.7 nM.

In the case of `C=C(C)[C@H]1Cc2c(ccc3c2O[C@@H]2COc4cc(OC)c(OC)cc4[C@@H]2C3=O)O1` [rotenone, reference compound], the “effect on Vpr-induced NADH-dependent oxygen consumption” value [9] is reported as “fully sensitive to rotenone”.

In the case of `C=C1[C@@H]2CC[C@H]3[C@]4(C)C[C@H](O[C@@H]5O[C@H](CO)[C@@H](OS(=O)(=O)O)[C@H](OS(=O)(=O)O)[C@H]5OC(=O)CC(C)C)C[C@@H](C(=O)O)[C@H]4CC[C@]3(C2)[C@H]1O` [Atr, atractyloside, reference compound], the “effect on ANT pore formation” value [2] is listed as “cause ANT (which normally is a strictly specific ADP/ATP antiporter) to form a nonspecific pore”.

With `CO[C@H](C/C=C\C=C\CC/C=C/C[C@H](C)/C=C/C(=C\C(=O)O)CC(=O)O)/C(C)=C\C=C(/C)C(=O)O` [BA, bongkrekic acid] the “effect on binding” value [6] was “partially reduced; also recorded: reduces the binding of Vpr to mitochondria to some extent”, the “effect on Vpr binding to ANT proteoliposomes” value [12] was “inhibited” and the “protection” value [7] was “also inhibited the manifestations of inner MMP”.

With “biotin–Vpr52-96: NH2-terminally biotinylated Vpr52-96 (Biotin-DTWAGVEAIIRILQQLLFIHFRIGCRHSRIGVTRQRRARNGASRS)” the “binding affinity for ANT (in words)” value [4] was “affinity in the nanomolar range”.

With “Vpr52-96[R73A,80A] (Biotin-DTWAGVEAIIRILQQLLFIHFAIGCRHSAIGVTRQRRARNGASRS)” the “specific binding to VDAC” value [16] was “without any difference between Vpr52-96 and Vpr52-96[R73A, 80A] and without detectable saturation” and the “sensorgram: increase of binding as a function of time” value [4] was “Only the sensorgram of the interaction with Vpr52-96 exhibits an increase of binding”.

With `Nc1ncnc2c1ncn2[C@@H]1O[C@H](COP(=O)(O)OP(=O)(O)O)[C@@H](O)[C@H]1O` [ADP, reference compound] the “effect on Vpr-induced NADH-dependent oxygen consumption” value [9] was “strongly inhibited the Vpr-dependent, NADH-stimulated oxygen consumption”.

In the case of “HWWRAESDEARRCYNDPKCCDFVTNR [irrelevant control (Co.), reference compound]”, the “sensorgram: increase of binding as a function of time” value [4] is reported as “Only the sensorgram of the interaction with Vpr52-96 exhibits an increase of binding”.
